From PubChem
An excerpt weighted towards active compounds, which were near 1.7% of everything screened.
Beta2AR agonist: human beta-2 adrenergic receptor agonism by FAP; actives 0.43% (n = 340,000); response, % (no concentration beside the values); P07550; Am2.2-beta2AR cells, FAP receptor internalization, flow cytometry;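 active = response above a set limit, near 3 SD of response in nonfluorescent compounds, cut at about 42% in these data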
APJ agonist: agonists of human APJ apelin receptor. AID 2520. P35414. CHO-K1 APJ PathHunter beta-arrestin, luminescence; 0% DMSO wells, 100% apelin. actives 0.11% (n = 330,000). activation, % at 20 µM;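 active = activation more than six SD over the plate average, tested at 20 µM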
Target sequence (P35414 whole entry, looked up): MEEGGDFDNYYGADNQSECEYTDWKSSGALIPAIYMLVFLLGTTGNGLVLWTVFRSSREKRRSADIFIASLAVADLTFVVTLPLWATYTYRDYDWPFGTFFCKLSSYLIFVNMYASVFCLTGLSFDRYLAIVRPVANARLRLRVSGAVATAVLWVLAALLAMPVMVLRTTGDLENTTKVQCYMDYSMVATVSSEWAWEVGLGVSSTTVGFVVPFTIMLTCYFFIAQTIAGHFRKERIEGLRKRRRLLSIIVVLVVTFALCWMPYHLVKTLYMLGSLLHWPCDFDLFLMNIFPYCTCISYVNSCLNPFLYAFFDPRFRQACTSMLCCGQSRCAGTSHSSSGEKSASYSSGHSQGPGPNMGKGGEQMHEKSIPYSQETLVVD
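Assay system: CHO-K1 cells stably expressing ProLink-tagged human APJ and arrestin–beta-gal acceptor. Compound dosing: 20 µM single point, 1% DMSO. Times: 16-18 h seeding, 90 min dark compound exposure, 60 min detection. Detection: beta-gal luminescence. Evaluation: APJ–arrestin association signal. Controls: negative DMSO alone, positive Apelin-13 at 10 nM.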
CCR6 antagonist: CCR6 (human) receptor antagonism. CHO-K1 CCR6 PathHunter beta-arrestin, luminescence, CCL20-stimulated. inhibition, % at 20 µM. actives 0.49% (n = 340,000). P51684;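 active = compounds whose inhibition of the agonist-driven luminescence signal at 20 µM reaches about 50%, limit read from the data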;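 also: cells stimulated with CCL20 at 14 nM final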
PfG6PD inh: PfG6PD (Plasmodium falciparum) enzyme inhibition. PfGluPho enzyme, NADPH resazurin-diaphorase fluorescence. inhibition, % at 20 µM. actives 0.78% (n = 350,000);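 active = inhibition reaching at least a set limit at 20 µM in the primary screen, cut at about 59% in these data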
APJ antag: antagonists of human APJ apelin receptor | actives 0.32% (n = 330,000) | AID 2521 | inhibition, % at 20 µM | CHO-K1 APJ beta-arrestin complementation, luminescence | P35414;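 active = inhibition above about 40% at 20 µM, limit read from the data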;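 also: cells challenged with 10 nM apelin-13 agonist together with compound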
CXCR6 block: CXCR6 (human) receptor inhibition | CHO-K1 PathHunter CXCR6 beta-arrestin, luminescence | inhibition, % at 20 µM | actives 0.36% (n = 360,000) | AID 602244; in the data active = inhibition above about 34%, passing the limit was not always enough;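 also: antagonist mode with CXCL16 agonist at 10 nM final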
APJ ag conf: confirmation of human APJ apelin receptor agonists | shares compounds with APJ agonist | CHO-K1 APJ PathHunter beta-arrestin, luminescence | activation, % at 20 µM | actives 10% (n = 310);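 active = activation above 40%, taking the highest of four retests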
Each line names hits and unclear results; the compound was inactive in the other large screens (follow-up assays come after a bar, where shown).

Cc1cc(C(=O)COC(=O)c2ccccc2O)c(C)n1CC1CCCO1 (stereo unspecified)	none
CC[C@H](C)/C=C/C1=CC2=C(Cl)C(=O)[C@@]3(C)OC(=O)C(C(=O)[C@H](C)[C@@H](C)O)=C3C2=CO1	none
CCCC(=O)N1CCN(c2ccc(NC(=O)c3cc4ccccc4o3)cc2Cl)CC1	APJ agonist 30, PfG6PD inh 98 | APJ ag conf inactive
N/C(=N\OC(=O)c1ccc2ccccc2c1)c1ccccc1Cl	APJ agonist 43 | APJ ag conf inactive
COc1ccc2[nH]c3c(=O)n(/N=C/[C@H]4C(C)C=C(C)CC4C)c(=O)[nH]c3c2c1 (stereo partly specified)	APJ agonist 24 | APJ ag conf inactive
CSc1ccc(C(=O)C2CCCN(C(=O)c3ccc4c(c3)no[n+]4[O-])C2)cc1 (stereo unspecified)	APJ agonist 18 | APJ ag conf 44
Cn1c(NCc2c[nH]c3ccccc23)nc2ccccc21	APJ agonist 22 | APJ ag conf inactive
COc1ccc(COC(=O)C2=C(C)NC(=O)NC2c2ccc(F)cc2)cc1 (stereo unspecified)	APJ agonist 23 | APJ ag conf inactive
CCc1ccc2nc(N(CCCN(C)C)C(=O)c3ccc(S(=O)(=O)N4CCc5ccccc5C4)cc3)sc2c1	APJ agonist 60 | APJ ag conf inactive
COc1cc(S(=O)(=O)N2CCN(Cc3ccc4c(c3)OCO4)CC2)ccc1NC(C)=O	APJ agonist 16 (no result: Beta2AR agonist, CCR6 antagonist, PfG6PD inh) | APJ ag conf inactive
COc1ccc(OC)c(NC(=O)C2(C)CCN2Cc2ccc(SC)cc2)c1 (stereo unspecified)	none (no result: Beta2AR agonist, APJ agonist, CCR6 antagonist, PfG6PD inh, APJ antag)
CCCS(=O)(=O)NC(=O)C1(C)CCN(C(=O)c2cccs2)C1 (stereo unspecified)	none (no result: Beta2AR agonist, APJ agonist, CCR6 antagonist, PfG6PD inh, APJ antag)
COc1ccc(S(=O)(=O)c2ccc(OC)cc2)cc1	none
CS(=O)(=O)c1cnc(-c2ccccc2)nc1Sc1ccc(F)cc1	APJ agonist 18 | APJ ag conf inactive
CC(NC(=O)c1ccco1)c1nc(-c2ccccc2)no1 (stereo unspecified)	none
N/C(=N\OC(=O)c1cc(Br)ccc1Cl)c1cccnc1	APJ agonist 11 | APJ ag conf inactive
COc1cccc(NC(=O)Nc2nc(-c3ccc(OC)c(OC)c3)cs2)c1	APJ agonist 19 | APJ ag conf inactive
Cc1ccc2nc(/C(C#N)=C\c3ccc([N+](=O)[O-])o3)[nH]c2c1	APJ agonist 95 | APJ ag conf inactive
Cc1ccc2nc(/C(C#N)=C/c3ccc(-c4ccccc4C(=O)O)o3)[nH]c2c1	none
OCCN1CCN(CC(O)COc2ccc(Cl)cc2)CC1 (stereo unspecified)	none
COc1ccccc1N=c1c2c([N+](=O)[O-])cc([N+](=O)[O-])cc2n(O)n1-c1ccccc1OC	APJ agonist 15 (no result: Beta2AR agonist, CCR6 antagonist, PfG6PD inh, CXCR6 block) | APJ ag conf inactive
Nc1nc2ccc([N+](=O)[O-])cc2[nH]1	none
CCn1ccnc1CN(C)Cc1c(C(=O)N2CCCCCCC2)nc2ccc(Cl)cn12	none
Cc1ccc(C(=O)Nc2ccccc2[N+](=O)[O-])cc1S(=O)(=O)N1CCOCC1	none
COC(=O)[C@]1(Cc2ccccc2)N[C@H](CN(C)C(=O)Nc2ccc(OC)cc2)[C@@H]2C(=O)N(Cc3ccccc3)C(=O)[C@@H]21	APJ agonist 12 | APJ ag conf inactive
COc1ccc(-c2nn3c(-c4ccccc4)nnc3s2)cc1	none
CN1OC[C@@H]2CN(C(=S)Nc3ccc(C#N)cc3)[C@H](c3ccc(N4CCCCC4)cc3)C[C@@H]21	none (no result: Beta2AR agonist, APJ agonist, CCR6 antagonist, PfG6PD inh, APJ antag)
CCOc1ccc(NC(=O)COC(=O)c2ccc3c(c2)OCCO3)cc1	none
COc1ccc(C(=O)/C=C/c2ccccc2)c(O)c1	none
Cc1ccc(/C=N/NC(=O)CSc2nnc(-c3ccccc3)n2-c2ccc(Cl)cc2)o1	APJ agonist 14 | APJ ag conf 43
N/C(=N\OC(=O)c1cccc(F)c1)c1cccc([N+](=O)[O-])c1	APJ agonist 15 | APJ ag conf inactive
c1ccc(CNc2nc(NCc3ccccc3)c3ccccc3n2)cc1	Beta2AR agonist 72, APJ agonist 28 | APJ ag conf inactive
CCCCN(C)CCn1c(=S)[nH]c2cc(OCC)c(OCC)cc2c1=O	APJ agonist 54 | APJ ag conf inactive
CCSc1nc2ccccc2n1C(=O)c1ccc(S(=O)(=O)N2CCCCC2)cc1	none
COc1ccc2oc(C(=O)Nc3ccc(S(=O)(=O)N(C)C4CCN(C)CC4)cc3)c(C)c2c1	APJ agonist 51 | APJ ag conf inactive
COc1cccc(NC(=O)Cn2nnc(C(=O)NCc3ccc4c(c3)OCO4)c2N)c1	none
CCOc1ncccc1C(=O)Nc1cc(S(=O)(=O)N2CCCCC2)ccc1OC	APJ agonist 25 | APJ ag conf inactive
CCOc1ccc2[nH]c(=O)c(CN(Cc3ccco3)C(CC)c3nnnn3Cc3ccccc3)cc2c1 (stereo unspecified)	APJ agonist 76 | APJ ag conf inactive
Cn1c(NCc2cccnc2)nc2cc(-c3cccc(C(F)(F)F)c3)sc2c1=O	none (no result: Beta2AR agonist, APJ agonist, CCR6 antagonist, PfG6PD inh, APJ antag)
CC(C)C[C@@H](CO)N(Cc1ccccc1)S(=O)(=O)N(Cc1ccccc1)[C@H](CO)CC(C)C	APJ agonist 11 | APJ ag conf inactive
Cc1ccc(S(=O)(=O)Nc2nc(-c3ccccc3)cs2)cc1	APJ agonist 30 | APJ ag conf 55
CCc1ccc(NC(=S)Nc2cccc3cnccc23)cc1	APJ agonist 15 | APJ ag conf inactive
Cc1noc(NS(=O)(=O)c2ccc(NS(=O)(=O)c3ccc(Cl)cc3)cc2)c1C	none
O=[N+]([O-])c1ccccc1N/N=C/c1ccccc1	none
CN(C)CCCN(C(=O)c1cc2cc([N+](=O)[O-])ccc2s1)c1nc2cc3c(cc2s1)OCCO3	APJ agonist 43 | APJ ag conf inactive
CCOC(=O)c1ccc(N2N=C(C)/C(=C/C=C/c3ccco3)C2=O)cc1	none
Oc1ccc(/C=N/Nc2ccnc3cc(Cl)ccc23)cc1O	APJ agonist 15 | APJ ag conf inactive
Cc1ccsc1CN(C)C(=O)c1ccc(Oc2ccccc2)cc1	none
C/C(=N/NC(=O)c1nnn(-c2nonc2N)c1CSc1ccc(Cl)cc1)c1ccncc1	none (no result: Beta2AR agonist, APJ agonist, CCR6 antagonist, APJ antag)
CC1=NOC(=O)/C1=C/c1ccc(-c2ccc(Cl)cc2)o1	Beta2AR agonist 65, APJ agonist 20, CXCR6 block 64 (no result: CCR6 antagonist, PfG6PD inh) | APJ ag conf inactive
Cc1ccc(/C=N/NC(=O)CSc2nnc(-c3ccc(Cl)cc3)n2-c2ccc(Cl)cc2)o1	APJ agonist 28 | APJ ag conf 163
Cc1cccc(NC(=O)CNC(=O)c2cccc(-n3cccc3)c2)c1C	none
COc1ccc(-c2csc(NC(C)=O)n2)cc1OC	none
N#C/C(=C\c1ccc([N+](=O)[O-])o1)c1nc2ccccc2[nH]1	APJ agonist 42 (no result: Beta2AR agonist, CXCR6 block) | APJ ag conf inactive
